Test results: ChEMBL document CHEMBL4706580, “4-Amino-1,2,4-triazole-3-thione-derived Schiff bases as metallo-β-lactamase inhibitors” (Eur J Med Chem, 2020)
pIC50, pKi: −log10 of the molar value. Calls of active or inactive are those of the source. The calls are words filed in the database; no cut-off is given here.

Key:
[1] = Inhibition of beta-lactamase VIM-2 (unknown origin) expressed in Escherichia coli LZ2310 assessed as potentiation of cefoxitin antibacterial activity by measuring cefoxitin induced diameter of inhibition zone at 120 uM incubated for 18 hrs by disk diffusion method (reference value: 14 mm)
Outline: (§1)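 Efflux-deficient E. coli LZ2310 (NorE, MdfA, AcrA knocked out) carrying pLB-II with the cloned MBL gene. Mueller-Hinton, CLSI disk diffusion; antibiotic disks (30 µg cefoxitin for VIM-2, 10 µg ampicillin for VIM-4, 30 µg ceftazidime for NDM-1/IMP-1) loaded with inhibitor in DMSO (≤15 µL). Zone diameter after 18 h, 35 ± 1 °C; DMSO and 220 µg EDTA controls. Triplicate.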

[2] = Inhibition of beta-lactamase VIM-2 (unknown origin) expressed in Escherichia coli LZ2310 assessed as potentiation of cefoxitin antibacterial activity by measuring cefoxitin induced diameter of inhibition zone at 40 uM incubated for 18 hrs by disk diffusion method (reference value: 14 mm); outline: as §1
[3] = Inhibition of beta-lactamase CphA (unknown origin) expressed in Escherichia coli BL21(DE3) using imipenem as substrate by measuring substrate hydrolysis by spectrophotometric analysis
Outline: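 Enzyme 0.2–0.8 nM in 15 mM cacodylate pH 6.5, no added zinc, pre-incubated 30 min at 21 °C with inhibitor (100 μM screen). Imipenem substrate added from 10 mM stock; hydrolysis at 300 nm, 30 °C. Residual activity vs three uninhibited samples; Ki (1–100 μM inhibitor) by Hanes linearization, competitive model. Triplicate.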

[4] = Inhibition of beta-lactamase IMP-1 (unknown origin) expressed in Escherichia coli BL21(DE3) using imipenem as substrate by measuring substrate hydrolysis by spectrophotometric analysis
Outline: (§2)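 Purified enzyme (overproduced in E. coli BL21(DE3), pET-9a; ion-exchange and gel filtration), 1-70 nM final. Reporter substrate 150 μM imipenem, read at 300 nm, 30 °C, 50 mM HEPES pH 7.5. Single-point screen at 100 or 200 μM; Ki from v0/vi vs [I] (0.5–1,000 μM final) assuming competitive inhibition, or Dixon plot. Triplicate.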

[5] = Inhibition of beta-lactamase NDM-1 (unknown origin) expressed in Escherichia coli LZ2310 assessed as potentiation of ceftazidime antibacterial activity by measuring ceftazidime induced diameter of inhibition zone at 40 uM incubated for 18 hrs by disk diffusion method (reference value: 15 mm); outline: as §1
[6] = Inhibition of beta-lactamase NDM1 (unknown origin) expressed in Escherichia coli BL21(DE3) using cefotaxime/nitrocefin as substrate by measuring substrate hydrolysis by spectrophotometric analysis
Outline: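 His-tagged enzyme from E. coli BL21(DE3) pET-15b, affinity-purified, 1-70 nM final. Reporter substrate 120 μM cefotaxime (260 nm) or 100 μM nitrocefin (482 nm), 30 °C, 50 mM HEPES pH 7.5. Inhibitor 0.5–1,000 μM final; competitive Ki from v0/vi vs [I] slope or Dixon plot. Triplicate.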

[7] = Inhibition of beta-lactamase VIM2 (unknown origin) expressed in Escherichia coli BL21(DE3) using imipenem as substrate by measuring substrate hydrolysis by spectrophotometric analysis; outline: as §2
[8] = Inhibition of beta-lactamase VIM4 (unknown origin) expressed in Escherichia coli BL21(DE3) using imipenem as substrate by measuring substrate hydrolysis by spectrophotometric analysis; outline: as §2
[9] = Inhibition of beta-lactamase L1 (unknown origin) expressed in Escherichia coli BL21(DE3) using nitrocefin as substrate by measuring substrate hydrolysis preincubated for 30 mins by spectrophotometric analysis
Outline: (§3)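 Enzyme 0.2–0.8 nM in 25 mM HEPES pH 7.5 with 50 μM ZnCl2 final, pre-incubated 30 min at 21 °C with inhibitor (100 μM screen). Nitrocefin 100 μM final, read at 482 nm, 30 °C. Residual activity vs three uninhibited samples; Ki (1–100 μM inhibitor) from Hanes linearization, competitive model. Triplicate.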

[10] = Inhibition of beta-lactamase IMP-1 (unknown origin) expressed in Escherichia coli LZ2310 assessed as potentiation of ceftazidime antibacterial activity by measuring ceftazidime induced diameter of inhibition zone at 40 uM incubated for 18 hrs by disk diffusion method (reference value: 9 mm); outline: as §1
Escherichia coli [11] = assay: Synergistic antibacterial activity against NDM-1 producing Escherichia coli assessed as MIC of imipenem at 32 ug/ml by broth microdilution method; type: functional; conditions: dose 32 µg/ml
Escherichia coli [12] = assay: Synergistic antibacterial activity against NDM-1 producing Escherichia coli assessed as MIC of meropenem at 32 ug/ml by broth microdilution method; type: functional; conditions: dose 32 µg/ml
Escherichia coli [13] = assay: Synergistic antibacterial activity against NDM-1 producing Escherichia coli assessed as MIC of ceftazidime at 32 ug/ml by broth microdilution method; type: functional; conditions: dose 32 µg/ml
Escherichia coli [14] = assay: Synergistic antibacterial activity against NDM-1 producing Escherichia coli assessed ass MIC of ceftazidime/avibactam at 32 ug/ml by broth microdilution method; type: functional; conditions: dose 32 µg/ml
Outline: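 MIC of ceftazidime-avibactam (avibactam fixed at 4 µg/mL) by CLSI broth microdilution in Mueller-Hinton broth. Used the NDM-1-producing multidrug-resistant E. coli clinical isolate SI-001M at 5 × 10⁴ CFU/well, with and without inhibitor at a fixed 32 µg/ml. No colistin added. Triplicate determinations.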

Escherichia coli [15] = assay: Antibacterial activity against NDM-1 producing Escherichia coli in presence of colistin by broth microdilution method.; type: functional
[16] = target: Hydroxyacylglutathione hydrolase (Homo sapiens); assay: Inhibition of human Glyoxalase II expressed in Escherichia coli BL21 (DE3)
[17] = Inhibition of beta-lactamase VIM-2 (unknown origin) expressed in Escherichia coli XL-1 assessed as potentiation of cefoxitin antibacterial activity by measuring cefoxitin induced diameter of inhibition zone at 120 uM incubated for 18 hrs by disk diffusion method (reference value: 8 mm)
Outline: (§4)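 Wild-type efflux E. coli XL-1 Blue transformed with pLB-II-VIM-2. Mueller-Hinton disk diffusion per CLSI, 30 µg cefoxitin disks loaded with inhibitor dissolved in DMSO (≤15 µL). Growth-inhibition zone measured after 18 h at 35 ± 1 °C; DMSO negative and 220 µg EDTA positive controls. Triplicate.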

[18] = Inhibition of beta-lactamase VIM2 (unknown origin) expressed in Escherichia coli BL21(DE3) using imipenem as substrate by measuring substrate hydrolysis at 100 uM by spectrophotometric analysis; outline: as §2
[19] = Inhibition of beta-lactamase L1 (unknown origin) expressed in Escherichia coli BL21(DE3) using nitrocefin as substrate by measuring substrate hydrolysis at 100 uM preincubated for 30 mins by spectrophotometric analysis; outline: as §3
[20] = Inhibition of beta-lactamase VIM-2 (unknown origin) expressed in Escherichia coli LZ2310 assessed as potentiation of cefoxitin antibacterial activity by measuring cefoxitin induced diameter of inhibition zone at 320 uM incubated for 18 hrs by disk diffusion method (reference value: 14 mm); outline: as §1
[21] = Inhibition of beta-lactamase NDM-1 (unknown origin) expressed in Escherichia coli LZ2310 assessed as potentiation of ceftazidime antibacterial activity by measuring ceftazidime induced diameter of inhibition zone at 320 uM incubated for 18 hrs by disk diffusion method (reference value: 15 mm); outline: as §1
[22] = Inhibition of beta-lactamase VIM-2 (unknown origin) expressed in Escherichia coli XL-1 assessed as potentiation of cefoxitin antibacterial activity by measuring cefoxitin induced diameter of inhibition zone at 320 uM incubated for 18 hrs by disk diffusion method (reference value: 8 mm); outline: as §4
[23] = Inhibition of beta-lactamase IMP-1 (unknown origin) expressed in Escherichia coli LZ2310 assessed as potentiation of ceftazidime antibacterial activity by measuring ceftazidime induced diameter of inhibition zone at 320 uM incubated for 18 hrs by disk diffusion method (reference value: 9 mm); outline: as §1
[24] = Inhibition of beta-lactamase VIM2 (unknown origin) expressed in Escherichia coli BL21(DE3) using imipenem as substrate by measuring substrate hydrolysis at 200 uM by spectrophotometric analysis; outline: as §2

## O=C(O)c1ccccc1/C=N/n1c(Cc2ccc3ccccc3c2)n[nH]c1=S
[1]
  inhibition zone (IZ): 16 mm
[2]
  inhibition zone (IZ): 14 mm
[3]
  pKi: 4.82
[4]
  pKi: 4.46
[5]
  inhibition zone (IZ): 15 mm
[6]
  pKi: 5.77
[7]
  pKi: 5.62
[8]
  pKi: 5.30
[9]
  pKi: 6.30
[10]
  inhibition zone (IZ): 9 mm
Escherichia coli [11]
  MIC: 8 µg/mL
Escherichia coli [12]
  MIC: 64 µg/mL
Escherichia coli [13]
  MIC: > 256 µg/mL
Escherichia coli [14]
  MIC: > 256 µg/mL
Escherichia coli [15]
  MIC: > 256 µg/mL
[16]
  pIC50: 4.52

## Oc1ccc(/C=N/n2c(-c3cccc(C(F)(F)F)c3)n[nH]c2=S)c(O)c1
[4]
  pKi: 4.18
[17]
  inhibition zone (IZ): 12 mm
[6]
  pKi: 4.49
[18]
  inhibition: 53%
[8]
  pKi: 5.46
[19]
  inhibition: 15%

## O=C(O)c1ccccc1/C=N/n1c(-c2cccc(Cl)c2)n[nH]c1=S
[20]
  inhibition zone (IZ): 14 mm
[4]
  pKi: 4.24
[21]
  inhibition zone (IZ): 15 mm
[22]
  inhibition zone (IZ): 8 mm
[6]
  pKi: 5.12
[18]
  inhibition: inactive
[8]
  pKi: 5.70
[19]
  inhibition: 60%
[23]
  inhibition zone (IZ): 9 mm
[24]
  inhibition: inactive
